Where “and” joins values, the source holds several entries; their conditions need not be identical. Equal values may be shown once.
What was measured:
[1] = system: HEK-293T; experiment: Multiplex assay against HEK293T; type: toxicity, cell-based; conditions: human, number of replicates 2
In short: (§1)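 Per cents of healthy-nucleus cells form the tubulin, mitochondrial-mass and membrane-permeability phenotype values. Live cells were stained at seeding with Hoechst33342, BioTracker Green Microtubule Cytoskeleton Dye, MitoTracker Red and Annexin V Alexa Fluor 680. After compound addition they were imaged on a CQ1 microscope at 37°C and 5% CO2, and CellPathfinder machine-learning gating split them into Hoechst high-intensity objects or normal cells, normal cells into healthy, pyknosed or fragmented nuclei, and pyknosed cells into mitotic or apoptotic.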

[2] = system: U2OS; experiment: Multiplex assay against U2OS; type: toxicity, cell-based; conditions: human, number of replicates 2; in short: as §1
[3] = 24 h, 1 µM, compound concentration 1 uM
[4] = 24 h, 10 µM, compound concentration 10 uM
[5] = 48 h, 1 µM, compound concentration 1 uM
[6] = 48 h, 10 µM, compound concentration 10 uM
[7] = 12 h, 1 µM, compound concentration 1 uM
[8] = 12 h, 10 µM, compound concentration 10 uM

## COc1cc(N2CCN(C)CC2)ccc1Nc1ncc2c(n1)N(C)c1ccccc1C(=O)N2CC(F)(F)F
[1]; [3]
  Population Mitochondria Different-Phenotype (%): 8% and 9%
  Population Mitotic Cells (%): 72% and 67%
  Population Normal (%): 92%
  Population Pyknosed Nuclei (%): 5% and 7%
  Population Tubulin-Different-Phenotype (%): 68%
  Total Cell Count: 1356 and 1127
[1]; [4]
  Population Apoptotic (%): 42% and 49%
  Population Fragmented Nuclei (%): 3% and 4%
  Population Healthy Nuclei (%): 80% and 83%
  Population Hoechst High Intensity Objects (%): 6% and 11%
  Population Membrane Permeable-Phenotype (%): 2% and 1%
  Population Mitochondria Different-Phenotype (%): 60% and 59%
  Population Mitotic Cells (%): 57% and 50%
  Population Normal (%): 93% and 88%
  Population Pyknosed Nuclei (%): 16% and 12%
  Population Tubulin-Different-Phenotype (%): 95%
  Total Cell Count: 451 and 561
[1]; [5]
  Population Fragmented Nuclei (%): 10% and 14%
  Population Healthy Nuclei (%): 86% and 82%
  Population Hoechst High Intensity Objects (%): 11% and 10%
  Population Membrane Permeable-Phenotype (%): 4% and 6%
  Population Mitochondria Different-Phenotype (%): 2% and 0%
  Population Mitotic Cells (%): 82% and 95%
  Population Normal (%): 88% and 89%
  Population Pyknosed Nuclei (%): 3%
  Population Tubulin-Different-Phenotype (%): 51% and 48%
  Total Cell Count: 2136 and 2988
[1]; [6]
  Population Apoptotic (%): 50% and 55%
  Population Fragmented Nuclei (%): 4% and 5%
  Population Healthy Nuclei (%): 79% and 83%
  Population Hoechst High Intensity Objects (%): 8% and 11%
  Population Membrane Permeable-Phenotype (%): 7% and 11%
  Population Mitochondria Different-Phenotype (%): 37% and 31%
  Population Mitotic Cells (%): 50% and 44%
  Population Normal (%): 91% and 88%
  Population Pyknosed Nuclei (%): 15% and 11%
  Population Tubulin-Different-Phenotype (%): 91% and 94%
  Total Cell Count: 580 and 656
[2]; [7]
  Population Apoptotic (%): 80% and 51%
  Population Fragmented Nuclei (%): 11% and 4%
  Population Healthy Nuclei (%): 76% and 82%
  Population Hoechst High Intensity Objects (%): 0%
  Population Membrane Permeable-Phenotype (%): 3%
  Population Mitotic Cells (%): 20% and 48%
  Population Normal (%): 100% and 99%
  Population Pyknosed Nuclei (%): 11% and 12%
  Population Tubulin-Different-Phenotype (%): 21% and 22%
[2]; [8]
  Population Apoptotic (%): 64% and 53%
  Population Healthy Nuclei (%): 45% and 78%
  Population Hoechst High Intensity Objects (%): 0%
  Population Membrane Permeable-Phenotype (%): 17% and 28%
  Population Mitochondria Different-Phenotype (%): 58% and 54%
  Population Mitotic Cells (%): 35% and 46%
  Population Normal (%): 100%
  Population Pyknosed Nuclei (%): 37% and 19%
  Population Tubulin-Different-Phenotype (%): 88% and 85%
[2]; [3]
  Population Apoptotic (%): 66% and 68%
  Population Healthy Nuclei (%): 69% and 83%
  Population Hoechst High Intensity Objects (%): 0%
  Population Membrane Permeable-Phenotype (%): 3% and 1%
  Population Mitochondria Different-Phenotype (%): 18% and 19%
  Population Mitotic Cells (%): 33% and 31%
  Population Normal (%): 100% and 99%
  Population Pyknosed Nuclei (%): 15% and 13%
  Population Tubulin-Different-Phenotype (%): 11% and 30%
[2]; [4]
  Population Apoptotic (%): 73%
  Population Fragmented Nuclei (%): 15% and 6%
  Population Healthy Nuclei (%): 39% and 55%
  Population Hoechst High Intensity Objects (%): 0%
  Population Membrane Permeable-Phenotype (%): 30% and 44%
  Population Mitochondria Different-Phenotype (%): 69% and 73%
  Population Mitotic Cells (%): 26%
  Population Normal (%): 100%
  Population Pyknosed Nuclei (%): 45% and 37%
  Population Tubulin-Different-Phenotype (%): 92% and 95%
[2]; [5]
  Population Apoptotic (%): 66% and 72%
  Population Healthy Nuclei (%): 62% and 84%
  Population Hoechst High Intensity Objects (%): 0%
  Population Membrane Permeable-Phenotype (%): 2% and 3%
  Population Mitochondria Different-Phenotype (%): 2% and 11%
  Population Mitotic Cells (%): 33% and 27%
  Population Normal (%): 100% and 99%
  Population Pyknosed Nuclei (%): 22% and 12%
  Population Tubulin-Different-Phenotype (%): 29% and 37%
[2]; [6]
  Population Apoptotic (%): 83% and 86%
  Population Fragmented Nuclei (%): 26% and 11%
  Population Hoechst High Intensity Objects (%): 2% and 0%
  Population Membrane Permeable-Phenotype (%): 85% and 66%
  Population Mitochondria Different-Phenotype (%): 71% and 74%
  Population Mitotic Cells (%): 16% and 13%
  Population Normal (%): 97% and 99%
  Population Pyknosed Nuclei (%): 57% and 34%
  Population Tubulin-Different-Phenotype (%): 100% and 94%

Source: ChEMBL document CHEMBL5303300, “EUbOPEN Chemogenomics Library - Multiplex” (2023)
